System: U2OS
Assay: Multiplex assay against U2OS
Type: toxicity, cell-based
Conditions: human
Outline: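 Live cells were stained at seeding with Hoechst33342, BioTracker Green Microtubule Cytoskeleton Dye, MitoTracker Red and Annexin V Alexa Fluor 680, then imaged on a CQ1 microscope at 37°C and 5% CO2 after compound addition. CellPathfinder machine-learning gating split cells into Hoechst high-intensity objects or normal cells. Normal cells were split into healthy, pyknosed or fragmented nuclei, and pyknosed cells into mitotic or apoptotic. Tubulin, mitochondrial-mass and membrane-permeability phenotypes are per cents of healthy-nucleus cells.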

[1] = 12 h, 1 µM, compound concentration 1 uM, replicate 1
[2] = 12 h, 1 µM, compound concentration 1 uM, replicate 2
[3] = 12 h, 10 µM, compound concentration 10 uM, replicate 1
[4] = 12 h, 10 µM, compound concentration 10 uM, replicate 2
[5] = 24 h, 1 µM, compound concentration 1 uM, replicate 1
[6] = 24 h, 1 µM, compound concentration 1 uM, replicate 2
[7] = 24 h, 10 µM, compound concentration 10 uM, replicate 1
[8] = 24 h, 10 µM, compound concentration 10 uM, replicate 2
[9] = 48 h, 1 µM, compound concentration 1 uM, replicate 1
[10] = 48 h, 1 µM, compound concentration 1 uM, replicate 2
[11] = 48 h, 10 µM, compound concentration 10 uM, replicate 1
[12] = 48 h, 10 µM, compound concentration 10 uM, replicate 2

For Cl.Clc1ccc2nsnc2c1NC1=NCCN1 [TIZANIDINE HYDROCHLORIDE], the “Population Apoptotic (%)” value [1] was 82%, the “Population Fragmented Nuclei (%)” value [1] was 20% and the “Population Healthy Nuclei (%)” value [1] was 73%. The “Population Hoechst High Intensity Objects (%)” value [1] was 2%, the “Population Membrane Permeable-Phenotype (%)” value [1] was 6% and the “Population Mitochondria Different-Phenotype (%)” value [1] was 1%. For the same molecule, the “Population Mitotic Cells (%)” value [1] was 17%, the “Population Normal (%)” value [1] was 97% and the “Population Pyknosed Nuclei (%)” value [1] was 5%. The “Population Tubulin-Different-Phenotype (%)” value [1] was 2%, the “Total Cell Count” value [1] was 306 and the “Population Apoptotic (%)” value [2] was 85%. The “Population Fragmented Nuclei (%)” value [2] was 10%, the “Population Healthy Nuclei (%)” value [2] was 78% and the “Population Hoechst High Intensity Objects (%)” value [2] was 1%. The “Population Membrane Permeable-Phenotype (%)” value [2] was 3%, the “Population Mitochondria Different-Phenotype (%)” value [2] was 2% and the “Population Mitotic Cells (%)” value [2] was 14%. For the same molecule, the “Population Normal (%)” value [2] was 98%, the “Population Pyknosed Nuclei (%)” value [2] was 10% and the “Population Tubulin-Different-Phenotype (%)” value [2] was 3%. The “Total Cell Count” value [2] was 140, the “Population Apoptotic (%)” value [3] was 77% and the “Population Fragmented Nuclei (%)” value [3] was 31%. The “Population Healthy Nuclei (%)” value [3] was 61%, the “Population Hoechst High Intensity Objects (%)” value [3] was 2% and the “Population Membrane Permeable-Phenotype (%)” value [3] was 7%. The “Population Mitochondria Different-Phenotype (%)” value [3] was 2%, the “Population Mitotic Cells (%)” value [3] was 22% and the “Population Normal (%)” value [3] was 97%. For the same molecule, the “Population Pyknosed Nuclei (%)” value [3] was 6%, the “Population Tubulin-Different-Phenotype (%)” value [3] was 2% and the “Total Cell Count” value [3] was 280. For the same molecule, the “Population Apoptotic (%)” value [4] was 90%, the “Population Fragmented Nuclei (%)” value [4] was 22% and the “Population Healthy Nuclei (%)” value [4] was 66%. For the same molecule, the “Population Membrane Permeable-Phenotype (%)” value [4] was 14%, the “Population Mitochondria Different-Phenotype (%)” value [4] was 7% and the “Population Mitotic Cells (%)” value [4] was 10%. The “Population Pyknosed Nuclei (%)” value [4] was 10%, the “Population Tubulin-Different-Phenotype (%)” value [4] was 15% and the “Total Cell Count” value [4] was 98. For the same molecule, the “Population Apoptotic (%)” value [5] was 90%, the “Population Fragmented Nuclei (%)” value [5] was 19% and the “Population Healthy Nuclei (%)” value [5] was 72%. For the same molecule, the “Population Hoechst High Intensity Objects (%)” value [5] was 0%, the “Population Membrane Permeable-Phenotype (%)” value [5] was 4% and the “Population Mitochondria Different-Phenotype (%)” value [5] was 2%. The “Population Mitotic Cells (%)” value [5] was 9%, the “Population Normal (%)” value [5] was 99% and the “Population Pyknosed Nuclei (%)” value [5] was 8%. The “Population Tubulin-Different-Phenotype (%)” value [5] was 5%, the “Total Cell Count” value [5] was 381 and the “Population Apoptotic (%)” value [6] was 89%. For the same molecule, the “Population Fragmented Nuclei (%)” value [6] was 15%, the “Population Healthy Nuclei (%)” value [6] was 73% and the “Population Hoechst High Intensity Objects (%)” value [6] was 4%. The “Population Membrane Permeable-Phenotype (%)” value [6] was 7%, the “Population Mitochondria Different-Phenotype (%)” value [6] was 4% and the “Population Mitotic Cells (%)” value [6] was 10%. The “Population Normal (%)” value [6] was 95%, the “Population Pyknosed Nuclei (%)” value [6] was 11% and the “Population Tubulin-Different-Phenotype (%)” value [6] was 6%. For the same molecule, the “Total Cell Count” value [6] was 172, the “Population Apoptotic (%)” value [7] was 65% and the “Population Fragmented Nuclei (%)” value [7] was 29%. The “Population Healthy Nuclei (%)” value [7] was 62%, the “Population Hoechst High Intensity Objects (%)” value [7] was 2% and the “Population Membrane Permeable-Phenotype (%)” value [7] was 4%. For the same molecule, the “Population Mitochondria Different-Phenotype (%)” value [7] was 1%, the “Population Mitotic Cells (%)” value [7] was 34% and the “Population Normal (%)” value [7] was 97%. The “Population Pyknosed Nuclei (%)” value [7] was 8%, the “Population Tubulin-Different-Phenotype (%)” value [7] was 1% and the “Total Cell Count” value [7] was 327. For the same molecule, the “Population Apoptotic (%)” value [8] was 86%, the “Population Fragmented Nuclei (%)” value [8] was 25% and the “Population Healthy Nuclei (%)” value [8] was 61%. For the same molecule, the “Population Membrane Permeable-Phenotype (%)” value [8] was 12%, the “Population Mitochondria Different-Phenotype (%)” value [8] was 7% and the “Population Mitotic Cells (%)” value [8] was 13%. The “Population Pyknosed Nuclei (%)” value [8] was 13%, the “Population Tubulin-Different-Phenotype (%)” value [8] was 11% and the “Total Cell Count” value [8] was 118. For the same molecule, the “Population Apoptotic (%)” value [9] was 86%, the “Population Fragmented Nuclei (%)” value [9] was 11% and the “Population Healthy Nuclei (%)” value [9] was 80%. For the same molecule, the “Population Hoechst High Intensity Objects (%)” value [9] was 1%, the “Population Membrane Permeable-Phenotype (%)” value [9] was 2% and the “Population Mitochondria Different-Phenotype (%)” value [9] was 1%. The “Population Mitotic Cells (%)” value [9] was 13%, the “Population Normal (%)” value [9] was 98% and the “Population Pyknosed Nuclei (%)” value [9] was 7%. The “Population Tubulin-Different-Phenotype (%)” value [9] was 2%, the “Total Cell Count” value [9] was 512 and the “Population Apoptotic (%)” value [10] was 90%. The “Population Fragmented Nuclei (%)” value [10] was 17%, the “Population Healthy Nuclei (%)” value [10] was 74% and the “Population Hoechst High Intensity Objects (%)” value [10] was 3%. The “Population Membrane Permeable-Phenotype (%)” value [10] was 5%, the “Population Mitochondria Different-Phenotype (%)” value [10] was 2% and the “Population Mitotic Cells (%)” value [10] was 9%. The “Population Normal (%)” value [10] was 96%, the “Population Pyknosed Nuclei (%)” value [10] was 8% and the “Population Tubulin-Different-Phenotype (%)” value [10] was 3%. For the same molecule, the “Total Cell Count” value [10] was 260, the “Population Apoptotic (%)” value [11] was 93% and the “Population Fragmented Nuclei (%)” value [11] was 18%. The “Population Healthy Nuclei (%)” value [11] was 75%, the “Population Hoechst High Intensity Objects (%)” value [11] was 2% and the “Population Membrane Permeable-Phenotype (%)” value [11] was 5%. For the same molecule, the “Population Mitochondria Different-Phenotype (%)” value [11] was 1%, the “Population Mitotic Cells (%)” value [11] was 6% and the “Population Normal (%)” value [11] was 97%. For the same molecule, the “Population Pyknosed Nuclei (%)” value [11] was 6%, the “Population Tubulin-Different-Phenotype (%)” value [11] was 3% and the “Total Cell Count” value [11] was 459. The “Population Apoptotic (%)” value [12] was 76%, the “Population Fragmented Nuclei (%)” value [12] was 22% and the “Population Healthy Nuclei (%)” value [12] was 65%. The “Population Hoechst High Intensity Objects (%)” value [12] was 4%, the “Population Membrane Permeable-Phenotype (%)” value [12] was 15% and the “Population Mitochondria Different-Phenotype (%)” value [12] was 5%. The “Population Mitotic Cells (%)” value [12] was 23%, the “Population Normal (%)” value [12] was 95% and the “Population Pyknosed Nuclei (%)” value [12] was 11%. The “Population Tubulin-Different-Phenotype (%)” value [12] was 7% and the “Total Cell Count” value [12] was 149.
